Experimental data reported in ChEMBL document CHEMBL4376844, “A Novel Decalin-Based Bicyclic Scaffold for FKBP51-Selective Ligands” (J Med Chem, 2020).
Activity calls are given as the source filed them. No cut-off for these calls is given here.

Assays:
[1] = target: T1, Peptidyl-prolyl cis-trans isomerase FKBP5 (Homo sapiens, UniProt Q13451); assay: Inhibition of human full length N-terminal His-tagged/C-terminal FLAG tagged FKBP51 expressed in Escherichia coli BL21 (DE3) cells incubated for 30 mins by competitive fluorescence polarization assay
T1 sequence (Q13451 whole entry): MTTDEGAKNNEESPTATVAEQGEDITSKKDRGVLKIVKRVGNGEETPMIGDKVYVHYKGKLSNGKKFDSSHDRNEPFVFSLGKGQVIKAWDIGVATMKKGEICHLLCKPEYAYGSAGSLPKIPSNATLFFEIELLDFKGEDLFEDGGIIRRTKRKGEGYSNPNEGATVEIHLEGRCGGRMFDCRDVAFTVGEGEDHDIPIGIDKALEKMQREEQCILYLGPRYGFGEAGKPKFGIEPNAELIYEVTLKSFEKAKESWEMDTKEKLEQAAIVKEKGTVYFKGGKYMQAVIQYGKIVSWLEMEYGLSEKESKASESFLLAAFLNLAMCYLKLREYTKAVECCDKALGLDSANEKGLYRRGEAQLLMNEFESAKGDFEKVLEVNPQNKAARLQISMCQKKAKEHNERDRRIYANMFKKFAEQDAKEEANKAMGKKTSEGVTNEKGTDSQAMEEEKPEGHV

[2] = target: T2, Peptidyl-prolyl cis-trans isomerase FKBP4 (Homo sapiens, UniProt Q02790); assay: Inhibition of human full length N-terminal His-tagged/C-terminal FLAG tagged FKBP52 expressed in Escherichia coli BL21 (DE3) cells incubated for 30 mins by competitive fluorescence polarization assay; conditions: 0.5 h
T2 sequence (Q02790 whole entry): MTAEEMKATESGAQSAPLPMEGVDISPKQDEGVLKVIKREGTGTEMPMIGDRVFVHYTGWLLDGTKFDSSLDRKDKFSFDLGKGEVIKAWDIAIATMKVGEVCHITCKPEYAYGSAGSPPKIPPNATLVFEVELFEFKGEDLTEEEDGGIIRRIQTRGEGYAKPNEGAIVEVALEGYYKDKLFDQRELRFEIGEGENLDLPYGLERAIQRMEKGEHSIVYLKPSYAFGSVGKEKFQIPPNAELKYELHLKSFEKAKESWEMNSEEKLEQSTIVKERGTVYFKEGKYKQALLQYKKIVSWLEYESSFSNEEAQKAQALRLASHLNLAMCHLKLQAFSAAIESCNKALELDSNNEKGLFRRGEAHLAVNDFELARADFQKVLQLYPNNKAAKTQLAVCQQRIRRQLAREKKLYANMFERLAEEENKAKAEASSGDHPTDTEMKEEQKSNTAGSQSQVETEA

Cytochrome P450 3A4 = Cytochrome P450 3A4 (Homo sapiens, UniProt P08684); assay: Inhibition of CYP3A4 (unknown origin); type: ADME
Sequence of Cytochrome P450 3A4 (P08684 whole entry): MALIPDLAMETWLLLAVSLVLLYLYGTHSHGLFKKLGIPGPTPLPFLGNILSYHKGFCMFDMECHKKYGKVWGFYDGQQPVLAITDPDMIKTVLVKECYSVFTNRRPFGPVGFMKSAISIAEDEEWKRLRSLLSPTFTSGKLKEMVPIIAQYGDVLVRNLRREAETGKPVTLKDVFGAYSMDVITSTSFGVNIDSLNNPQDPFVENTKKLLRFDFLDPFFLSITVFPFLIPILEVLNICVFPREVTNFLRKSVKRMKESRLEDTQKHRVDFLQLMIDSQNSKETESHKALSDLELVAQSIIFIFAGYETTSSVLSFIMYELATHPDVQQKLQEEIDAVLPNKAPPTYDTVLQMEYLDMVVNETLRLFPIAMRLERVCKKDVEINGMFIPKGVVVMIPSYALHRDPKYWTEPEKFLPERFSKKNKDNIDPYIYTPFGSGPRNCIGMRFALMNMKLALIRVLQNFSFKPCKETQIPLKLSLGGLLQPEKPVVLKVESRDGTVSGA

KB [3] = assay: Induction of apoptosis in human KB/HeLa cells overexpressing FKBP51 assessed as viable cells at 1 uM incubated for 40 hrs by AnnexinV-FITC and propidium iodide staining based flow cytometry analysis (reference value: 87.7%); type: functional; conditions: read-out: Activity
KB [4] = assay: Induction of apoptosis in human KB/HeLa cells overexpressing FKBP51 assessed as early apoptotic cells at 1 uM incubated for 40 hrs by AnnexinV-FITC and propidium iodide staining based flow cytometry analysis (reference value: 3.5%); type: functional
KB [5] = assay: Induction of apoptosis in human KB/HeLa cells overexpressing FKBP51 assessed as late apoptotic cells at 1 uM incubated for 40 hrs by AnnexinV-FITC and propidium iodide staining based flow cytometry analysis (reference value: 3.4%); type: functional
KB [6] = assay: Induction of apoptosis in human KB/HeLa cells overexpressing FKBP51 assessed as necrotic cells at 1 uM incubated for 40 hrs by AnnexinV-FITC and propidium iodide staining based flow cytometry analysis (reference value: 5.4%); type: functional
KB [7] = assay: Induction of apoptosis in human KB/HeLa cells overexpressing FKBP51 assessed as early apoptotic cells at 12 uM incubated for 40 hrs by AnnexinV-FITC and propidium iodide staining based flow cytometry analysis (reference value: 3.5%); type: functional
KB [8] = assay: Induction of apoptosis in human KB/HeLa cells overexpressing FKBP51 assessed as viable cells at 12 uM incubated for 40 hrs by AnnexinV-FITC and propidium iodide staining based flow cytometry analysis (reference value: 87.7%); type: functional; conditions: read-out: Activity
KB [9] = assay: Cytotoxicity against human KB/HeLa cells overexpressing FKBP51 assessed as induction of cell death by measuring hypodiploid cells at 20 uM incubated for 72 hrs by propidium iodide based flow cytometry analysis (reference value: 4.7%); type: functional
KB [10] = assay: Cytotoxicity against human KB/HeLa cells overexpressing FKBP51 assessed as induction of cell death by measuring hypodiploid cells at 6 uM incubated for 72 hrs by propidium iodide based flow cytometry analysis (reference value: 4.7%); type: functional
KB [11] = assay: Cytotoxicity against human KB/HeLa cells overexpressing FKBP51 assessed as induction of cell death by measuring hypodiploid cells at 1 uM incubated for 72 hrs by propidium iodide based flow cytometry analysis (reference value: 4.7%); type: functional
KB [12] = assay: Cytotoxicity against human KB/HeLa cells overexpressing FKBP51 assessed as induction of cell death by measuring hypodiploid cells at 60 uM incubated for 72 hrs by propidium iodide based flow cytometry analysis (reference value: 4.7%); type: functional
KB [13] = assay: Induction of apoptosis in human KB/HeLa cells overexpressing FKBP51 assessed as late apoptotic cells at 12 uM incubated for 40 hrs by AnnexinV-FITC and propidium iodide staining based flow cytometry analysis (reference value: 3.4%); type: functional
KB [14] = assay: Induction of apoptosis in human KB/HeLa cells overexpressing FKBP51 assessed as necrotic cells at 12 uM incubated for 40 hrs by AnnexinV-FITC and propidium iodide staining based flow cytometry analysis (reference value: 5.4%); type: functional
KB [15] = assay: Induction of apoptosis in human KB/HeLa cells overexpressing FKBP51 assessed as viable cells at 25 uM incubated for 40 hrs by AnnexinV-FITC and propidium iodide staining based flow cytometry analysis (reference value: 87.7%); type: functional; conditions: read-out: Activity
KB [16] = assay: Induction of apoptosis in human KB/HeLa cells overexpressing FKBP51 assessed as early apoptotic cells at 25 uM incubated for 40 hrs by AnnexinV-FITC and propidium iodide staining based flow cytometry analysis (reference value: 3.5%); type: functional
KB [17] = assay: Induction of apoptosis in human KB/HeLa cells overexpressing FKBP51 assessed as late apoptotic cells at 25 uM incubated for 40 hrs by AnnexinV-FITC and propidium iodide staining based flow cytometry analysis (reference value: 3.4%); type: functional
KB [18] = assay: Induction of apoptosis in human KB/HeLa cells overexpressing FKBP51 assessed as necrotic cells at 25 uM incubated for 40 hrs by AnnexinV-FITC and propidium iodide staining based flow cytometry analysis (reference value: 5.4%); type: functional
KB [19] = assay: Induction of apoptosis in human KB/HeLa cells overexpressing FKBP51 assessed as viable cells at 50 uM incubated for 40 hrs by AnnexinV-FITC and propidium iodide staining based flow cytometry analysis (reference value: 87.7%); type: functional; conditions: read-out: Activity
KB [20] = assay: Induction of apoptosis in human KB/HeLa cells overexpressing FKBP51 assessed as early apoptotic cells at 50 uM incubated for 40 hrs by AnnexinV-FITC and propidium iodide staining based flow cytometry analysis (reference value: 3.5%); type: functional
KB [21] = assay: Induction of apoptosis in human KB/HeLa cells overexpressing FKBP51 assessed as late apoptotic cells at 50 uM incubated for 40 hrs by AnnexinV-FITC and propidium iodide staining based flow cytometry analysis (reference value: 3.4%); type: functional
KB [22] = assay: Induction of apoptosis in human KB/HeLa cells overexpressing FKBP51 assessed as necrotic cells at 50 uM incubated for 40 hrs by AnnexinV-FITC and propidium iodide staining based flow cytometry analysis (reference value: 5.4%); type: functional
KB [23] = assay: Cytotoxicity against human KB/HeLa cells overexpressing FKBP51 assessed as induction of cell death incubated for 72 hrs by propidium iodide based flow cytometry analysis; type: functional
In short: (§1)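 KB cells exposed to a range of compound doses for 72 h. 1×10^5 cells washed in PBS, then permeabilized in 0.1% sodium citrate, 0.1% Triton X-100 and 50 µg/mL propidium iodide for 30 min at 4°C in the dark. Nuclear DNA content read by flow cytometry on a log scale with debris gated out by forward scatter; % hypodiploid nuclei taken as dead cells. Four experiments, each in triplicate.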

KB [24] = assay: Induction of apoptosis in human KB/HeLa cells overexpressing FKBP51 assessed as increase in early apoptotic cells incubated for 40 hrs by annexin V and propidium iodide based flow cytometry analysis; type: functional, cell-based
HeLa = assay: Induction of apoptosis in human HeLa cells expressing low leves of FKBP51 at 50 uM incubated for 40 hrs by AnnexinV-FITC and propidium iodide staining based flow cytometry analysis; type: functional, cell-based
[25] = Solubility of compound; type: physicochemical
[26] = target: T3, Peptidyl-prolyl cis-trans isomerase FKBP5 (Homo sapiens) (UniProt Q13451); assay: Inhibition of human full length N-terminal His-tagged/C-terminal FLAG tagged FKBP51 expressed in Escherichia coli BL21 (DE3) cells at >=10 uM incubated for 30 mins by competitive fluorescence polarization assay
T3 sequence (whole entry): T1 sequence (Q13451 whole entry)

KB [27] = assay: Cytotoxicity against human KB/HeLa cells overexpressing FKBP51 assessed as cell death up to 60 uM incubated for 72 hrs by propidium iodide staining based flow cytometry analysis; type: functional; in short: as §1

In the case of `COc1ccc(CC[C@@H](OC(=O)[C@@H]2CCCCN2C(=O)[C@@H]2CCC[C@@H]3CCCC[C@H]32)c2cccc(OCC(=O)O)c2)cc1OC`, the Ki [1] is reported as 810 nM, the “inhibition (INH)” value [2] is reported as “Not Active” and the IC50 (Cytochrome P450 3A4) is reported as 8400 nM.

`COc1ccc(CC[C@@H](OC(=O)[C@@H]2CCCCN2C(=O)[C@H](c2cc(OC)c(OC)c(OC)c2)C2CCCCC2)c2cccc(OCC(=O)O)c2)cc1OC` gave a viability at 1 µM (KB [3]) of 65.1%, an Activity (KB [4]) of 20.2% and an Activity (KB [5]) of 12.6%. The Activity (KB [6]) was 2.1%.

`COc1ccc(CCC(OC(=O)C2CCCCN2C(=O)[C@@H]2C[C@@H](O)[C@@H](O)[C@@H]3CCCC[C@H]32)c2cccc(OCCN3CCOCC3)c2)cc1OC` (single isomer, unassigned) showed an Activity (KB [7]) of 10.1%, a viability at 12 µM (KB [8]) of 73.7% and an Activity (KB [9]) of 15.3%. For the same compound, the Activity (KB [10]) was 11.6%, the Activity (KB [11]) was 5.6% and the Ki [1] was 280 nM. For the same compound, the “inhibition (INH)” value [2] was “Not Active”, the Activity (KB [12]) was 26.1% and the Activity (KB [13]) was 6.6%. For the same compound, the Activity (KB [14]) was 9.6%, the viability at 25 µM (KB [15]) was 72.5% and the Activity (KB [16]) was 11.1%. It also gave an Activity (KB [17]) of 9.6%, an Activity (KB [18]) of 6.8% and a viability at 50 µM (KB [19]) of 58.9%. The Activity (KB [20]) was 21.7%, the Activity (KB [21]) was 11.4% and the Activity (KB [22]) was 8.1%. The Activity (KB [23]) was “Dose-dependent effect”, the Activity (KB [24]) was “Dose-dependent effect” and the Activity (HeLa) was “Active”.

In the case of `COc1ccc(CC[C@@H](OC(=O)[C@@H]2CCCCN2C(=O)c2ccnc3ccccc23)c2cccc(OCC(=O)O)c2)cc1OC`, the solubility [25] is reported as > 10 µM and the inhibition [26] is reported as “inactive”.

For `COc1ccc(CC[C@@H](OC(=O)[C@@H]2CCCCN2C(=O)c2cccc3ccccc23)c2cccc(OCC(=O)O)c2)cc1OC`, the solubility [25] was > 10 µM, the Activity (KB [27]) was “inactive” and the inhibition [26] was “inactive”.
